The list is not random: actives were taken first. Their share in the collection is about 1.9%.
beta cell repl: MIN6 beta-cell proliferation induction; proliferation, % at 10 µM; MIN6 cells proliferation, ATPlite luminescence, 48 h; cells starved in 0.2% serum; 100% = growth in 10% serum; hit rate 0.29% among 330,000;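 active means compounds whose signal lies at least 3.5 SD above the mean of all wells on their plate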;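 further: 0% = DMSO-treated cells in low-serum medium and 100% = 10% serum control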
V-ATPase pHluor: alters yeast V-ATPase proton transport. AID 504577. S. cerevisiae, pHLuorin cytosolic pH fluorescence. response, % at 10 µM. hit rate 0.37% among 350,000; in the data active means response mostly above about 7.3%, no sharp cut-off; inactive means mostly below about 5.4%; further: actives read high
T cell modulator: modulates CD8 T cell binding to vesicles; response (vesicle binding), % at 7 µM; hit rate 0.068% among 330,000; 2C CD8+ T cell-vesicle binding, flow cytometry; stronger effect = lower value;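 active means response, share of CD8 T cells binding vesicles, and their 90th percentile fluorescence all below set limits, cut at about 80% in these data, passing the limit was not always enough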;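 further: values below 100% mean blocked vesicle binding to the CD8+ T cells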
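Assay system: 2C TCR transgenic mouse naive CD8+ T cells, MACS-purified | Read-out: CD8+ gate FL2 mean fluorescence as % of same-row positive control | Signal: High-throughput flow cytometry with anti-B7-1 and anti-CD8 staining | Timing: Binding step 1.5 h, 37 °C, antibody labelling 20 min, ice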
Rce1 inh: inhibitors of yeast Ras-converting enzyme | Q03530 | yeast membranes, quenched prenylated peptide cleavage fluorescence | calls only | hit rate 0.27% among 290,000;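 active means fall in fluorescence gain of 50% or more versus controls, with final raw signal at or below 3038400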;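 further: plate controls were neutral control wells for no effect and wells lacking membranes for full effect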
Target sequence (Q03530 whole entry, looked up): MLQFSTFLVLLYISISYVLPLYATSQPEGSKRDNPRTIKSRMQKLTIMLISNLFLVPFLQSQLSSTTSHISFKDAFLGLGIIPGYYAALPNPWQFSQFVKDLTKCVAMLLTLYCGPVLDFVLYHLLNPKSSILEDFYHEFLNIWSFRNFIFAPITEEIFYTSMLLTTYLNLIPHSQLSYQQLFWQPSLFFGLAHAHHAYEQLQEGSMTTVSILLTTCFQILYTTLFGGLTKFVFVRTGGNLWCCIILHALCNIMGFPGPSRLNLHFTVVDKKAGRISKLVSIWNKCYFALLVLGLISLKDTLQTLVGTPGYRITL
KLK7 zymogen act: activates the human kallikrein-7 zymogen | P49862 | purified proKLK7, EDANS-DABCYL substrate fluorescence; 100% is mature enzyme control, 0% vehicle | activation, % at 7 µM | hit rate 0.9% among 370,000;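 active means activation above the mean of all tested compounds plus 3 SD, computed per campaign excluding outliers beyond control limits, cut at about 13% in these data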
Target sequence (P49862 whole entry, looked up): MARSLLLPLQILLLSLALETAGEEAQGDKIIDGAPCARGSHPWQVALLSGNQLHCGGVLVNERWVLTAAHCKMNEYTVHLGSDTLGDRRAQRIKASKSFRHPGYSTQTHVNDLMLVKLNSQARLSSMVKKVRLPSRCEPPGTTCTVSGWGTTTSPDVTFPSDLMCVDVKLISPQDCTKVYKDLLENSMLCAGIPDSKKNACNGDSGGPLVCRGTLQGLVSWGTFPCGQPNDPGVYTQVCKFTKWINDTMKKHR
CR mimetic SO: yeast age-related superoxide inhibition as caloric restriction mimetic | S. cerevisiae aged cells, superoxide DHE fluorescence; stronger effect = lower value | hit rate 0.18% among 330,000 | superoxide response (% of plate mean), % at 10 µM;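 active means superoxide response under a set limit, about three screen SD below normal, cut at about 65% in these data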;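 further: yeast aged for seven days with compound at 30 °C before DHE staining; 100% = average MFI of all compound-treated wells on the plate with controls excluded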
VATPase regulator: regulators of yeast V-ATPase proton transport; hit rate 2% among 980; AID 602197; shares compounds with V-ATPase pHluor; S. cerevisiae pHLuorin cytosolic pH; response, % at 10 µM; in the data active means response above about 24%;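 further: plate controls were vehicle wells for no effect and positive control wells for full effect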
Numbers without * were called inactive; i = inactive; ? = inconclusive; . = no result shown.

SMILES	beta cell repl	V-ATPase pHluor	T cell modulator	Rce1 inh	KLK7 zymogen act	CR mimetic SO	VATPase regulator
Cc1ccc(S(=O)(=O)/N=C(/Nc2ccc(O)c(C(=O)O)c2)c2ccccc2)cc1	-2	12*	289	.	0	92	-1
Cn1c(SCc2ccccc2)nc(N)c(N=O)c1=O	-1	1	412	i	1	95	.
O=C(c1ccc(F)cc1Cl)N(Cc1ccccn1)CC1CCCO1 (configuration not stated)	.	.	.	.	0	.	.
CCN1C(=O)c2cccc3c(S(=O)(=O)Nc4ccccc4)ccc1c23	-6	-3	286	i	.	100	.
O=C(NCC(c1cccs1)N1CCOCC1)c1cccc([N+](=O)[O-])c1 (configuration not stated)	1	53*	i	i	0	102	-3
Cc1ccc(-c2nnc(SCC(=O)Nc3ccc4c(c3)OCCO4)n2-c2ccc(C)cc2)cc1	.	.	.	.	0	.	.
C=CCNc1cccc2c1S(=O)(=O)N[C@@H](C)CO2	.	.	.	.	1	.	.
COc1ccc(NC(=O)COC(=O)c2ccc(S(=O)(=O)N(C)c3ccccc3OC)cc2)cc1OC	-2	8	92	i	0	74	0
COc1ccc(Cl)cc1S(=O)(=O)N1CCCC(C(=O)N2CCOCC2)C1 (configuration not stated)	1	9.5*	281	i	-1	94	3
c1ccc(-c2nnc3sc(C4CCCCC4)nn23)cc1	.	.	.	.	0	.	.
COc1cc2sc3cc(NCCCN4CCOCC4)ccc3c(=O)c2cc1OC	-3	-2	313	.	-50	95	.
Cc1cc(=O)n(-c2ccc(Cl)cc2)c(=O)[nH]1	0	4	210	i	0	89	-1
COC(=O)C1CN(Cc2cn(Cc3ccc(C)cc3)nn2)CCS(=O)(=O)N1Cc1ccc(F)cc1 (configuration not stated)	.	.	.	.	0	.	.
O=C(c1ccc(Cl)cc1)[C@@H]1[C@@H]2C(=O)N(c3ccccc3)C(=O)[C@@H]2C2c3ccccc3C=NN21 (some centres not stated)	-1	10*	317	i	0	83	-2
Cc1cc(C)c(OCC(=O)Nc2nc3ccccc3[nH]2)c(C)c1	1	9.7*	487	i	1	104	-4
CCN(CC)C(=O)c1cc2cc([N+](=O)[O-])ccc2s1	-2	19*	252	i	0	91	3
O=C(/C=C/c1ccc2c(c1)OCO2)Nc1nc(-c2ccccc2)cs1	-2	3	328	i	-115	99	.
O=C(NC(=S)NC1CCSC1=O)c1cccs1 (configuration not stated)	-1	8.3*	243	i	1	96	3
COc1ccc(CN2C(=O)c3ccccc3C2C(=O)NC2CCCC2)c(OC)c1 (configuration not stated)	-2	9.8*	434	i	0	91	1
O=C(NCC(c1cccs1)N1CCOCC1)c1cc([N+](=O)[O-])cc([N+](=O)[O-])c1 (configuration not stated)	-1	-5	164	i	0	92	.
O=[N+]([O-])c1cncn1CCN1CCOCC1	.	3	.	.	0	.	.
COc1ccc(S(=O)(=O)N2CCN(Cc3c[nH]c4ccccc34)CC2)cc1	-2	7.8*	411	i	0	96	1
CC(=O)OC(C(=O)N1CCN(c2ccccc2F)CC1)c1ccccc1 (configuration not stated)	0	12*	436	.	0	94	1
CCCc1nc2sc3c(c2c(=O)n1NC(=O)CCC(=O)O)CCCC3	2	8.6*	156	i	.	106	-4
CN(C(=O)c1ccc(NC(=O)Cc2ccc(NC(=O)C3CCCN(C(=O)C4CCCC4)C3)cc2)cc1)C1CC1 (configuration not stated)	-2	20*	993	.	1	112	-6
SMILES	beta cell repl	V-ATPase pHluor	T cell modulator	Rce1 inh	KLK7 zymogen act	CR mimetic SO	VATPase regulator
O=[N+]([O-])c1c(NCc2ccccc2)cc(N2CCc3ccccc3C2)c2nonc12	0	5.8*	329	i	-1	90	2
COc1ccccc1-c1coc2cc(OC(=O)N3CCOCC3)ccc2c1=O	-1	-4	60	i	1	113	.
Cc1ccc(NC(=O)CCC(=O)NNC(=O)c2ccccc2Cl)c(C)c1	0	13*	220	i	1	98	-2
C=CCNc1ncnc2c1ncn2[C@H]1CN(Cc2ccc3c(c2)OCO3)C[C@@H](CO)O1	.	.	.	.	0	.	.
COc1ccccc1N1CCN(C(=O)C2CCN(S(=O)(=O)c3ccc4c(c3)CC(C)N4C(=O)C3CC3)CC2)CC1 (configuration not stated)	6	14*	280	i	1	110	1
O=C(c1ccc(CS(=O)c2ccc(Br)cc2)o1)N1CCN(C2CCCCC2)CC1 (configuration not stated)	.	79*	.	.	0	.	2
O=C(CCCC(=O)N(c1ccc(F)cc1)C(C(=O)NC1CCCC1)c1ccc(O)cc1)Nc1ccccn1 (configuration not stated)	0	11*	328	i	1	102	1
Cc1cccc(C(=O)Nc2nc3ncccn3c2-c2ccccc2)c1	.	.	.	.	8	.	.
CC(O)(CS(=O)(=O)Cc1ccccc1)c1ccccc1Cl (configuration not stated)	-1	6.9*	117	i	0	82	-5
N#CC(Cc1ccccc1)(Cc1ccccc1)C(=O)NN	-2	-4	259	i	0	102	.
CC(C)(C)c1ccc(-c2nnc(SCC(=O)Nc3ccc(S(=O)(=O)Nc4nccs4)cc3)n2Cc2ccco2)cc1	.	.	.	.	1	.	.
CCn1cc(S(=O)(=O)N2CCN(Cc3cccc(Cl)c3)CC2)cn1	0	6.1*	396	i	1	100	1
O=C(Nc1ccc(C(=O)N2CCCCC2)cc1)C1CCC1	.	0	.	.	0	.	.
O=c1[nH]cccc1-c1nc2ccccc2n1Cc1ccc(F)cc1	-2	1	232	?	7	104	.
Cc1cc(=O)oc2cc(OCC(=O)NCCCN3CCCC3=O)c(Cl)cc12	1	6	i	i	0	86	.
CN(C)C(=O)c1cc2cc([N+](=O)[O-])ccc2s1	-2	2	321	i	0	84	.
O=C(COc1coc(CN2CCCc3ccccc32)cc1=O)Nc1ccc([N+](=O)[O-])cc1	-2	7.4*	268	i	1	109	0
O=C(Nc1cccc(Cl)c1Cl)c1ccccc1OCC(=O)N1CCOCC1	-1	11*	438	i	0	100	-5
COc1ccc(-n2ccn(CC(=O)Nc3ccc(OC)cc3OC)c(=O)c2=O)cc1	-3	9.4*	559	i	0	110	3
CCOC(=O)Cc1nc2ccccc2[nH]1	-4	3	354	i	1	77	-5
O=C(c1ccc(F)cc1)c1cc2ccc(O)cc2oc1=O	2	-4	275	i	-1	107	.
Cn1nc(C(=O)NNC(=O)c2ccccc2Br)c2ccccc2c1=O	-1	9.5*	.	.	-1	.	4

Screening results: PubChem, several laboratories
